From ChEMBL document CHEMBL1154693, “Discovery of trans-4-[1-[[2,5-Dichloro-4-(1-methyl-3-indolylcarboxamido)phenyl]acetyl]-(4S)-methoxy-(2S)-pyrrolidinylmethoxy]cyclohexanecarboxylic acid: an orally active, selective very late antigen-4 antagonist” (J Med Chem, 2009)

Legend:
[1] = Oral bioavailability in rat; details: in vivo
Integrin alpha-4/beta-1 [2] = biological target: T1, Integrin alpha-4/beta-1 (Homo sapiens, UniProt P05556+P13612); assay: Inhibition of europium labeled human VCAM1/Fc chimera binding to human VLA-4 alpha-4-beta-1 expressed in Chinese hamster 4B4 cells by fluorimetric assay; type: cell-based
T1 sequence (P05556 whole entry): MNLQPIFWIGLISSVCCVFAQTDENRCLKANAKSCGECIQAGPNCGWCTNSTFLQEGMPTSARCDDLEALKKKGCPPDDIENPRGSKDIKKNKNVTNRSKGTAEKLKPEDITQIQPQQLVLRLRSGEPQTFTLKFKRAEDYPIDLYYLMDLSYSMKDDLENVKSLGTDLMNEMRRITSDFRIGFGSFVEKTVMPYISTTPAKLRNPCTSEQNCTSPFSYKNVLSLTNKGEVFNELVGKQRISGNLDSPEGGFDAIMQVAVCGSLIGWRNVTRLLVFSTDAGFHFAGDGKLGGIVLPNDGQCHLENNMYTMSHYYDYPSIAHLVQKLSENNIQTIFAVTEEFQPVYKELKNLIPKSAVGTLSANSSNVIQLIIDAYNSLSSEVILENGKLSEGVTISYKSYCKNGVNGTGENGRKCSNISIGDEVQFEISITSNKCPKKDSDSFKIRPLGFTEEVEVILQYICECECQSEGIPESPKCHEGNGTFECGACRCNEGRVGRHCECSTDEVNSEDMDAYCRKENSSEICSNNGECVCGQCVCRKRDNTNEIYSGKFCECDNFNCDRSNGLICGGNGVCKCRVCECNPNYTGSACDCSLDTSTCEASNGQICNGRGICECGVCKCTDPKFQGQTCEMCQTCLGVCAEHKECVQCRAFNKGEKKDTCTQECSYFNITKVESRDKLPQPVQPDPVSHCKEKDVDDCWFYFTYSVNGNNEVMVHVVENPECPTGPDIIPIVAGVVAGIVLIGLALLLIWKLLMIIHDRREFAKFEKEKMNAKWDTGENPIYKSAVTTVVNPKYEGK
T1 sequence (P13612 whole entry): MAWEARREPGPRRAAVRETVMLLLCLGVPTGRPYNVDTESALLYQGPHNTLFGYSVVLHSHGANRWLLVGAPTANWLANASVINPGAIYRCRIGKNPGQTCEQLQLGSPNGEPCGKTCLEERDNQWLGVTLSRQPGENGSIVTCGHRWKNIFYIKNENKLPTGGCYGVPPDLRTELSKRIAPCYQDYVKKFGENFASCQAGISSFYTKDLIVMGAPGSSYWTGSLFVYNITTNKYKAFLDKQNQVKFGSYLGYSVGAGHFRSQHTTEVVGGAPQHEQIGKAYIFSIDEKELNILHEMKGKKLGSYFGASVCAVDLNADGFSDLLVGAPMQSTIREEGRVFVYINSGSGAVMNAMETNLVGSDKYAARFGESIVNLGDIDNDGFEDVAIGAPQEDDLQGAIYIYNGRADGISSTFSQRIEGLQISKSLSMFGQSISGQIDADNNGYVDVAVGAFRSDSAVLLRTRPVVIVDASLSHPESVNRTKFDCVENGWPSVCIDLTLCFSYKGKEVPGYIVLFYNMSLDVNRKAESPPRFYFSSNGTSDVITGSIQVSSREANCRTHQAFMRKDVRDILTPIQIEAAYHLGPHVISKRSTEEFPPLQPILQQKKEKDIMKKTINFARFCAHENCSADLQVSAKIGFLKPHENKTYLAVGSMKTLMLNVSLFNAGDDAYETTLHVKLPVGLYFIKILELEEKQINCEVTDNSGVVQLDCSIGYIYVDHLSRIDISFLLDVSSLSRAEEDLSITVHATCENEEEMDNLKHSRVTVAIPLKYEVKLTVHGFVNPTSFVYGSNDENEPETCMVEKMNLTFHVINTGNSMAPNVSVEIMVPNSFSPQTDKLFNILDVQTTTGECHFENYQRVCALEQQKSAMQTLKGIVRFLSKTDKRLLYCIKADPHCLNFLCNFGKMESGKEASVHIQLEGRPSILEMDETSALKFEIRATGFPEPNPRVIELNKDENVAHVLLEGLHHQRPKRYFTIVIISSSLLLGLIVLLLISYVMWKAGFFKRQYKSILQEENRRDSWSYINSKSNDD

Integrin alpha-4/beta-1 [3] = biological target: T1, Integrin alpha-4/beta-1; assay: Inhibition of europium labeled human VCAM1/Fc chimera binding to human VLA-4 alpha-4-beta-1 expressed in Chinese hamster 4B4 cells in presence of 3% HSA by fluorimetric assay; type: cell-based
In short: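 CHO-K1 4B4 cells transfected with human α4 and β1, plated at 3 × 10⁵ cells/mL and cultured 2 days, washed with HEPES pH 7.5 buffer containing Ca, Mg, Mn. Compound plus Eu-labeled human VCAM-1/Fc (final 1 nM), with or without human serum albumin, 60 min at room temperature; washed, Eu time-resolved fluorescence read; duplicates.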

[4] = Drug level in BALB/c mouse serum at 10 mg/kg, po after 15 mins; type: ADME, organism-based; design: dose 10 mg/kg, route oral; details: read-out: Drug uptake
In short: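 Serum (final 0.01-10%) assayed in the VLA-4/VCAM-1 binding assay, and concentration estimated from a calibration curve of compound spiked into untreated mouse serum.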

[5] = Clearance in Sprague-Dawley rat at 10 mg/kg, iv; type: ADME, organism-based; design: dose 10 mg/kg, route intravenous; details: in vivo
[6] = Volume of distribution at steady state in Sprague-Dawley rat at 10 mg/kg, iv; type: ADME, organism-based; design: dose 10 mg/kg, route intravenous; details: in vivo, read-out: Vdss
[7] = Half life in Sprague-Dawley rat at 10 mg/kg, iv; type: ADME, organism-based; design: dose 10 mg/kg, route intravenous; details: in vivo
[8] = Protein binding in plasma
[9] = biological target: Integrin alpha-4/beta-7 (Homo sapiens) (UniProt P13612+P26010); details: at 4 µg/mL
in vivo = details: rat, plasma

- bioavailability [1]: 24%
- IC50 (Integrin alpha-4/beta-1 [2]): 2.8 nM
- IC50 (Integrin alpha-4/beta-1 [3]): 45 nM
- concentration at 0.25 h [4]: 373 ng/mL
- clearance [5]: 12.2 mL/min/kg
- Vd [6]: 0.317 L/kg
- half-life [7]: 48 min
- fraction unbound [8]: 0.03
- inhibition [9]: 46%
- clearance (in vivo): 12.2 mL/min/kg
Compound: Cc1ccccc1Nc1nc2ccc(CC(=O)N3C[C@@H](F)C[C@H]3CO[C@H]3CC[C@H](C(=O)O)CC3)cc2o1
